ChEMBL document CHEMBL1129262, “Peptidyl anthraquinones as potential antineoplastic drugs: synthesis, DNA binding, redox cycling, and biological activity” (J Med Chem, 1996)

Legend:
[1] = Exclusion parameter (base pairs; format: ADME
Outline: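 Fluorometric titration at 25 °C in 10 mM Tris pH 7.0, 1 mM EDTA, NaCl set to the chosen ionic strength. DNA/drug ratio varied at constant drug concentration by mixing drug-alone and drug-plus-DNA solutions. Nonfluorescent drugs followed spectrophotometrically at 500–750 nm. Data fitted by McGhee–von Hippel to give K and the exclusion parameter n.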

Nucleic Acid = experiment: Intrinsic Binding constant of compound to DNA at pH 7 and 25 Centigrade; format: functional; conditions: Bos taurus
Outline: (§1)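 DNA titrations were run at constant anthraquinone concentration while the DNA/drug ratio was varied, at 25 °C in 10 mM Tris pH 7.0 with 1 mM EDTA and NaCl added to set ionic strength. Binding was followed by fluorescence quenching, or by absorbance at 500–750 nm for non-fluorescent drugs. McGhee–von Hippel analysis gave the intrinsic constant K and the exclusion parameter n.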

HL-60 = experiment: Effective concentration against cell growth of HL60 cell line by 50%; format: functional; conditions: Homo sapiens, HL-60, read-out: ED50
Outline: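 HL60 cells grown in RPMI-1640 with 10% fetal calf serum. Exponentially growing cells were exposed to drug for 1 h at 37 °C. Survival was read either by MTT, after washing and 96 h culture in drug-free medium, or by cell counting after 72 h culture. Value is the drug concentration inhibiting cell growth by 50%.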

HeLa = experiment: Effective concentration against cell growth of HeLa cell line by 50%; format: functional; conditions: Homo sapiens, read-out: ED50
Outline: (§2)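 HeLa and L1210 cells grown in Dulbecco's modified Eagle's medium with 5% fetal calf serum, antibiotics and L-glutamine. Exponentially growing cells were exposed to drug for 1 h at 37 °C. Growth was scored by MTT, after washing and 96 h drug-free culture, or by cell counting after 72 h. Value is the concentration giving 50% growth inhibition.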

L1210 = experiment: Effective concentration against cell growth of L1210 cell line by 50%; format: functional; conditions: Mus musculus, L1210, read-out: ED50; outline: as §2
[2] = Exclusion parameter (base pairs); format: ADME; outline: as §1

Row | K x10e-5 (Nucleic Acid) | EC50 (HL-60) | EC50 (HeLa) | EC50 (L1210) | Exclusion parameter [2] | SMILES | Exclusion parameter [1]
1 |  | 28000 nM |  |  |  | NC(Cc1c[nH]c2ccccc12)C(=O)NCC(=O)Nc1ccc(NC(=O)CNC(=O)C(N)Cc2c[nH]c3ccccc23)c2c1C(=O)c1ccccc1C2=O (configuration not stated) | 
2 | 3.6 M⁻¹ | 2000 nM | 2700 nM | 310 nM | 2.1 | NCC(=O)Nc1ccc(N)c2c1C(=O)c1ccccc1C2=O | 
3 | 17.5 M⁻¹ | > 100000 nM | > 100000 nM |  | 2.3 | NCCCC[C@H](N)C(=O)NCC(=O)Nc1ccc(NC(=O)CNC(=O)[C@@H](N)CCCCN)c2c1C(=O)c1ccccc1C2=O | 
4 | 2.4 M⁻¹ | 2300 nM | 2400 nM | 800 nM | 2.5 | NCC(=O)NCC(=O)Nc1ccc(NC(=O)CNC(=O)CN)c2c1C(=O)c1ccccc1C2=O | 
5 |  | 30000 nM |  |  |  | N[C@@H](Cc1c[nH]c2ccccc12)C(=O)NCC(=O)Nc1ccc(NC(=O)CNC(=O)[C@@H](N)Cc2c[nH]c3ccccc23)c2c1C(=O)c1ccccc1C2=O | 
6 | 1.7 M⁻¹ | 2000 nM | 2700 nM | 240 nM | 2.2 | NCC(=O)NCC(=O)Nc1ccc(N)c2c1C(=O)c1ccccc1C2=O | 
7 | 2.4 M⁻¹ |  |  |  | 2.4 | NCC(=O)NCC(=O)NCC(=O)Nc1ccc(NC(=O)CNC(=O)CNC(=O)CN)c2c1C(=O)c1ccccc1C2=O | 
8 | 2.2 M⁻¹ | 1900 nM | 1600 nM | 900 nM | 2.3 | NCC(=O)Nc1ccc(NC(=O)CN)c2c1C(=O)c1ccccc1C2=O | 
9 | 33 M⁻¹ | > 100000 nM | > 100000 nM |  | 2.4 | NCCCCC(N)C(=O)NCC(=O)Nc1ccc(NC(=O)CNC(=O)C(N)CCCCN)c2c1C(=O)c1ccccc1C2=O (configuration not stated) | 

Row | SMILES | K x10e-5 (Nucleic Acid) | EC50 (HL-60) | EC50 (HeLa) | EC50 (L1210) | Exclusion parameter [2] | Exclusion parameter [1]
10 | O=C1c2ccccc2C(=O)c2c(NCCNCCO)ccc(NCCNCCO)c21 [AMETANTRONE] | 3.4 M⁻¹ | 880 nM | 3100 nM | 100 nM |  | 2.7
